Test results reported in ChEMBL document CHEMBL2407020, “Design, synthesis, and evaluation of novel VEGFR2 kinase inhibitors: discovery of [1,2,4]triazolo[1,5-a]pyridine derivatives with slow dissociation kinetics” (Bioorg Med Chem, 2013).
In brackets after ≈: the same amount, converted by molar mass.

How the values were obtained:
[1] = Kinetic solubility of the compound in 2nd fluid of Disintegration Test of the Japanese Pharmacopoeia at pH 6.8; type: physicochemical; conditions: read-out: Kinetic_solubility
Outline: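 Kinetic solubility measured in JP2 (2nd fluid of Disintegration Test, Japanese Pharmacopoeia), pH 6.8.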

[2] = Metabolic stability in human liver microsomes; type: ADME, Microsome; conditions: read-out: Stability
Outline: (§1)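 Metabolic stability measured in hepatic microsomes, expressed in µL/min/mg.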

[3] = Metabolic stability in mouse liver microsomes; type: ADME, Microsome; conditions: read-out: Stability; outline: as §1

Cc1cc(C(=O)Nc2cccc(Oc3ccc4nc(NC(=O)C5CC5)cn4n3)c2)n(C)n1
solubility kinetic [1]: 1.7 µg/mL (≈ 3.94 µM)
microsomal CLint [2]: 6 µL/min/mg
microsomal CLint [3]: 43 µL/min/mg

Cc1cc(C(=O)Nc2cccc(Oc3ccc4nc(NC(=O)C5CC5)nn4c3)c2)n(C)n1
solubility kinetic [1]: 1.2 µg/mL (≈ 2.78 µM)

Cc1cc(C(=O)Nc2cc(Oc3ccc4nc(NC(=O)C5CC5)nn4c3)ccc2C)n(C)n1
solubility kinetic [1]: 53 µg/mL (≈ 119 µM)

Cc1cc(NC(=O)c2cc(C)nn2C)cc(Oc2ccc3nc(NC(=O)C4CC4)nn3c2)c1
solubility kinetic [1]: 3.2 µg/mL (≈ 7.18 µM)

Cc1cc(C(=O)Nc2cc(Oc3ccc4nc(NC(=O)C5CC5)nn4c3)ccc2F)n(C)n1
solubility kinetic [1]: 65 µg/mL (≈ 145 µM)
microsomal CLint [2]: 10 µL/min/mg
microsomal CLint [3]: 45 µL/min/mg

Cc1cc(C(=O)Nc2cccc(Oc3ccc4nc(NC(=O)C5CC5)cn4c3)c2)n(C)n1
solubility kinetic [1]: 0.73 µg/mL (≈ 1.7 µM)

Cc1cc(C(=O)Nc2cc(Oc3ccc4nc(NC(=O)C5CC5)cn4c3)ccc2C)n(C)n1
solubility kinetic [1]: 2.9 µg/mL (≈ 6.52 µM)

Cc1cc(C(=O)Nc2cccc(Oc3ccc4nc(NC(=O)C5CC5)sc4n3)c2)n(C)n1
solubility kinetic [1]: < 0.04 µg/mL

Cc1cc(C(=O)Nc2cc(Oc3ccc4nc(NC(=O)C5CC5)sc4n3)ccc2C)n(C)n1
solubility kinetic [1]: 4.8 µg/mL (≈ 10.4 µM)

Cc1cc(C(=O)Nc2ccc(C)c(Oc3ccc4nc(NC(=O)C5CC5)nn4c3)c2)n(C)n1
solubility kinetic [1]: 3.7 µg/mL (≈ 8.31 µM)

Cc1nc(C(=O)Nc2cc(Oc3ccc4nc(NC(=O)C5CC5)nn4c3)ccc2C)c(C)s1
solubility kinetic [1]: 0.16 µg/mL (≈ 0.346 µM)

Cc1ccc(Oc2ccc3nc(NC(=O)C4CC4)nn3c2)cc1NC(=O)c1scc(C)c1Cl
solubility kinetic [1]: 1.2 µg/mL (≈ 2.49 µM)

Cc1ccc(Oc2ccc3nc(NC(=O)C4CC4)nn3c2)cc1NC(=O)c1cn(C)nc1C
solubility kinetic [1]: > 93 µg/mL
microsomal CLint [2]: 6 µL/min/mg
microsomal CLint [3]: 78 µL/min/mg

Cc1ccc(Oc2ccc3nc(NC(=O)C4CC4)nn3c2)cc1NC(=O)c1ccnn1C
solubility kinetic [1]: > 80 µg/mL

Cc1ccc(Oc2ccc3nc(NC(=O)C4CC4)nn3c2)cc1NC(=O)CC(C)C
solubility kinetic [1]: 12 µg/mL (≈ 29.4 µM)

Cc1ccc(Oc2ccc3nc(NC(=O)C4CC4)nn3c2)cc1NC(=O)C1CCC1
solubility kinetic [1]: > 78 µg/mL

Cc1cc(C(=O)Nc2cccc(Oc3ccc4nc(NC(=O)C5CC5)sc4c3)c2)n(C)n1
solubility kinetic [1]: 0.22 µg/mL (≈ 0.492 µM)
